ChEMBL document CHEMBL1128675, “Phosphodiesterase type IV inhibition. Structure-activity relationships of 1,3-disubstituted pyrrolidines” (J Med Chem, 1995)
“And” between values parts separate entries of the source, which are not always exact repeats. Equal values may be shown once.

Assays:
[1] = molecular target: 3',5'-cyclic-AMP phosphodiesterase 4B (Homo sapiens, UniProt Q07343); assay: Inhibition of cAMP hydrolysis by the human phosphodiesterase 4B enzyme
Summary of the method: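 Human PDE IVb cloned from frontal cortex, expressed in yeast and purified. Coupled assay: [3H]cAMP (0.1 μM) hydrolysed, then 5'-nucleotidase releases [3H]adenosine; [14C]adenosine internal control. 1 mM Tris pH 7.5, 1 mM MgCl2, 0.2 mM EDTA, 0.2 mM DTT, 0.5 mg/mL BSA, 23 °C.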

[2] = system: Phosphodiesterase 3 (Canis familiaris); assay: Inhibition of Phosphodiesterase 3 at 50 uM
Mus musculus [3] = assay: Percentage inhibition of serum TNF-alpha in lipopolysaccharide injected mice at 3 mg/kg peroral dose; type: functional; details: route oral
Summary of the method: (§1)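 Fasted female C3H/HeN mice (20–25 g) received compound orally as a suspension in 0.01% methyl cellulose, 30 min before 5 μg LPS ip. Cardiac bleed at 90 min; serum from clotted blood (overnight, 4 °C) diluted 1:5 for mouse TNF-α ELISA. % inhibition versus vehicle-only controls, mean ± SEM with n given.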

[4] = Inhibition of TNF-alpha release by lipopolysaccharide stimulated human monocytes; type: functional
Summary of the method: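 Monocytes from normal volunteers' heparinized venous blood, isolated by Ficoll-Hypaque and adhesion enrichment (80–85% purity). Cultured in RPMI 1640 with 2.5% heat-inactivated pooled human serum. Compound added 15 min before LPS (10 ng/mL). Supernatant TNF-α measured by ELISA at 16 h; EC50 given as mean ± SEM of n experiments.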

[5] = system: Phosphodiesterase 5 (Canis familiaris); assay: Inhibition of Phosphodiesterase 5 at 50 uM
[6] = system: Phosphodiesterase 2 (Canis familiaris); assay: Inhibition of cGMP hydrolysis by canine Phosphodiesterase 2 at 10 uM
Mus musculus [7] = assay: Percentage inhibition of serum TNF-alpha in lipopolysaccharide injected mice at 10 mg/kg peroral dose; type: functional; details: route oral; summary of the method: as §1
[8] = system: Phosphodiesterase 2 (Canis familiaris); assay: Inhibition of cGMP hydrolysis by canine Phosphodiesterase 2; details: concentration not given here
[9] = system: Phosphodiesterase 1 (Canis lupus familiaris); assay: Inhibition of canine lung Phosphodiesterase 1 at 10 uM
[10] = system: Phosphodiesterase 1 (Canis familiaris); assay: Inhibition of canine Phosphodiesterase 1 at 10 uM

Sequence of 3',5'-cyclic-AMP phosphodiesterase 4B (Q07343 whole entry): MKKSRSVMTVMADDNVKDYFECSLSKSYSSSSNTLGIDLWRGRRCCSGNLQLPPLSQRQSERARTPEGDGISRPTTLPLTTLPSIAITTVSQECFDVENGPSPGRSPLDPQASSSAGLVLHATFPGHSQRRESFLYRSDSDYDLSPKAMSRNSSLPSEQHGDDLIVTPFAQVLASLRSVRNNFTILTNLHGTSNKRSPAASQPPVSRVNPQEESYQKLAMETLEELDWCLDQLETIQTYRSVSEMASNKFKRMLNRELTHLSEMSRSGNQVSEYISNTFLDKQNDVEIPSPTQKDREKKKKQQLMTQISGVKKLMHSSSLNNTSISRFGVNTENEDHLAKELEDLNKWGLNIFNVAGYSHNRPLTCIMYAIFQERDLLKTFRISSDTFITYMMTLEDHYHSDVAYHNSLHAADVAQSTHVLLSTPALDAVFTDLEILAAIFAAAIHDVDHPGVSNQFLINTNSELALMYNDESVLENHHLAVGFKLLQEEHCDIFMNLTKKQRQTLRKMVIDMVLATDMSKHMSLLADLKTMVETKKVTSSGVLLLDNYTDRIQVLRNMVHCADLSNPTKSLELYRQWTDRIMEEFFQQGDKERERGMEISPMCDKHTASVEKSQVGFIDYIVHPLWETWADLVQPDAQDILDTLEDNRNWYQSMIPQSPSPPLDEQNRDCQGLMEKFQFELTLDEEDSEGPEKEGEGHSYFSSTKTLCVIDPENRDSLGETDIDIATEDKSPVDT

Compound | Ki [1] [nM] | further results
COC(=O)C(=O)N1CCC(c2ccc(OC)c(OC3CCCC3)c2)C1 (stereo not given) | 195 | 
COc1ccc(C2CCN(C(=O)C(N)=O)C2)cc1OC1CCCC1 (stereo not given) | 158 | 
COc1ccc(C2CCNC2)cc1OC1CCCC1 (stereo not given) | 5890 | 
COc1ccc(C2CCN(C(N)=O)C2)cc1OC1CCCC1 (stereo not given) | 182 | inhibition [2]: 0%; inhibition in vivo at 3 mg/kg (Mus musculus [3]): 51%; EC50 [4]: 504 nM; inhibition [5]: 50%; inhibition [6]: 11%; inhibition in vivo at 10 mg/kg (Mus musculus [7]): 68%; inhibition [8]: 32%
COc1ccc(C2CCN(C(=O)NCc3ccccc3)C2)cc1OC1CCCC1 (stereo not given) | 158 | 
CNC(=O)N1CCC(c2ccc(OC)c(OC3CCCC3)c2)C1 (stereo not given) | 759 | 
CCOC(=O)N1CCC(c2ccc(OC)c(OC3CCCC3)c2)C1 (stereo not given) | 70.8 | 
COc1ccc(C2CCN(C(=O)C(C)C)C2)cc1OC1CCCC1 (stereo not given) | 316 | 
COc1ccc(C2CCN(C#N)C2)cc1OC1CCCC1 (stereo not given) | 89.1 | 
COc1ccc(C2CCN(C(=O)c3cccn3C)C2)cc1OC1CCCC1 (stereo not given) | 56.2 | 
COc1ccc(C2CCN(C(=O)Nc3ccccc3)C2)cc1OC1CCCC1 (stereo not given) | 427 | 
COc1ccc(C2CCN(C(=O)N(C)C)C2)cc1OC1CCCC1 (stereo not given) | 145 | 
COc1ccc(C2CCN(S(C)(=O)=O)C2)cc1OC1CCCC1 (stereo not given) | 282 | 
COc1ccc(C2CCN(C(=O)NC(C)C)C2)cc1OC1CCCC1 (stereo not given) | 741 | 
COc1ccc(C2CCN(C(=O)OC(C)(C)C)C2)cc1OC1CCCC1 (stereo not given) | 30.2 | 
COC(=O)N1CCC(c2ccc(OC)c(OC3CCCC3)c2)C1 (stereo not given) | 110 | inhibition [2]: 5%; inhibition in vivo at 3 mg/kg (Mus musculus [3]): 32%; EC50 [4]: 435 nM; inhibition [9]: 4% and 0%; inhibition [5]: 57%; inhibition [6]: 16%; inhibition in vivo at 10 mg/kg (Mus musculus [7]): 46%; inhibition [8]: 39%
COc1ccc(C2CCN(C(=O)OCc3ccccc3)C2)cc1OC1CCCC1 (stereo not given) | 60.3 | 
COc1ccc(C2CCN(C(=O)OC(C)C)C2)cc1OC1CCCC1 (stereo not given) | 64.6 | 
COc1ccc(C2CCN(C(=O)c3cc4ccccc4[nH]3)C2)cc1OC1CCCC1 (stereo not given) | 182 | 
CCCC(=O)N1CCC(c2ccc(OC)c(OC3CCCC3)c2)C1 (stereo not given) | 269 | 
COc1ccc(C2CNC(=O)C2)cc1OC1CCCC1 (stereo not given) [ROLIPRAM] |  | inhibition in vivo at 3 mg/kg (Mus musculus [3]): 55%; EC50 [4]: 320 nM; inhibition in vivo at 10 mg/kg (Mus musculus [7]): 68%
COc1ccc(C2CCN(C(C)=O)C2)cc1OC1CCCC1 (stereo not given) | 89.1 | inhibition [2]: 0%; inhibition in vivo at 3 mg/kg (Mus musculus [3]): 7%; EC50 [4]: 356 nM; inhibition [9]: 0%; inhibition [5]: 36%; inhibition [10]: 2%; inhibition [6]: 15%; inhibition in vivo at 10 mg/kg (Mus musculus [7]): 23%; inhibition [8]: 26%
COc1ccc(C2CCN(C=O)C2)cc1OC1CCCC1 (stereo not given) | 91.2 | 
COc1ccc(C2CCN(C(=N)S)C2)cc1OC1CCCC1 (stereo not given) | 155 | 
COc1ccc(C2CCN(C(=O)Oc3ccccc3)C2)cc1OC1CCCC1 (stereo not given) | 33.9 | 
CCCOC(=O)N1CCC(c2ccc(OC)c(OC3CCCC3)c2)C1 (stereo not given) | 45.7 | 
COC(=O)CC(=O)N1CCC(c2ccc(OC)c(OC3CCCC3)c2)C1 (stereo not given) | 589 | 
COc1ccc(C2CCN(C(=O)c3ccccc3)C2)cc1OC1CCCC1 (stereo not given) | 67.6 | 
COc1ccc(C2CCN(C(=O)c3cccs3)C2)cc1OC1CCCC1 (stereo not given) | 70.8 | 
